This passage reports inhibition and fold change (FC) results from ChEMBL document CHEMBL5653631, “A Potent and Selective ULK1 Inhibitor Suppresses Autophagy and Sensitizes Cancer Cells to Nutrient Stress” (iScience, 2018).

The test system of one assay is U2OS. In words: Inhibition of autophagy in human U2OS cells assessed as BafA1-induced LC3B-II accumulation preincubated with compound for 3 hrs followed by BafA1 induction and measured after 1.5 hr under starvation condition by immunoblotting analysis. As to conditions: dose <= 5.0 µM, time 4.5 hrs. In kind it is functional, cell-based. In short, it runs like this: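 U2OS cells kept 3 hr in full growth medium or HBSS-based starvation medium with or without inhibitor; BafA1-induced LC3B-II accumulation quantified by immunoblotting against β-actin.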
In general terms: Immunoblotting shows a protein as a band on a membrane.

In assay [1] the target is Leukocyte tyrosine kinase receptor (Homo sapiens) (UniProt P29376). In words: Inhibition of human recombinant LTK at 40 nM related to control ULK1.
Assay [2] has as its target Protein kinase C beta type (Homo sapiens) (UniProt P05771). Nature of the assay: Inhibition of human recombinant PKCb at 40 nM in presence of ATP by radiometric assay relative to control.
Assay [3] has as its target Ribosomal protein S6 kinase alpha-5 (Homo sapiens) (UniProt O75582). Nature of the assay: Inhibition of human recombinant MSK1 at 40 nM in presence of ATP by radiometric assay relative to control.
In assay [4] the target is Fibroblast growth factor receptor 2 (Homo sapiens) (UniProt P21802). Nature of the assay: Inhibition of human recombinant FGFR2 at 40 nM related to control ULK1.
The target in assay [5] is Tyrosine-protein kinase Fyn (Homo sapiens) (UniProt P06241). In words: Inhibition of human recombinant FYN at 40 nM in presence of ATP by radiometric assay relative to control.
Assay [6] addresses PAS domain-containing serine/threonine-protein kinase (Homo sapiens) (UniProt Q96RG2). Nature of the assay: Inhibition of human recombinant PASK at 500 nM related to control ULK1.
Assay [7] concerns the target Serine/threonine-protein kinase PAK 3 (Homo sapiens) (UniProt O75914). Nature of the assay: Inhibition of human recombinant PAK3 at 500 nM related to control ULK1.
Assay [8] deals with MAP/microtubule affinity-regulating kinase 3 (Homo sapiens) (UniProt P27448). Nature of the assay: Inhibition of human recombinant MARK3 at 500 nM related to control ULK1.
Assay [9] deals with Tyrosine-protein kinase Fer (Homo sapiens) (UniProt P16591). In words: Inhibition of human recombinant FER at 500 nM related to control ULK1.
The target of assay [10] is T1, Testis-specific serine/threonine-protein kinase 1 (Homo sapiens) (UniProt Q9BXA7).
T1 sequence (whole entry): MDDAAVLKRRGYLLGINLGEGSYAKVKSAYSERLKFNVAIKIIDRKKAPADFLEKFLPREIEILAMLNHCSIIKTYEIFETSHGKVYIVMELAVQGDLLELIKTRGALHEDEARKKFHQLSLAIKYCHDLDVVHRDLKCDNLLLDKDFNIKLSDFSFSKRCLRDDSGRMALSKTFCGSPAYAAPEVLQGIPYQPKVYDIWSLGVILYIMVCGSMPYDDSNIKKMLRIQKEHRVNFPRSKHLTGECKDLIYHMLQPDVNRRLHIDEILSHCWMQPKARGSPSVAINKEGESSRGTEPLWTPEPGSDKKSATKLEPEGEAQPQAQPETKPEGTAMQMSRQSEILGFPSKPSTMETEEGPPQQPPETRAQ
In words: Inhibition of human recombinant TSSK1 at 15 nM in presence of ATP by radiometric assay relative to control.

Assay [11] has as its target Epithelial discoidin domain-containing receptor 1 (Homo sapiens) (UniProt Q08345). In words: Inhibition of human recombinant DDR1 at 15 nM related to control ULK1.
Assay [12] has as its target LIM domain kinase 1 (Homo sapiens) (UniProt P53667). Nature of the assay: Inhibition of human recombinant LIMK1 at 15 nM in presence of ATP by radiometric assay relative to control.
In assay [13] the target is T2, Mitogen-activated protein kinase kinase kinase 2 (Homo sapiens) (UniProt Q9Y2U5).
T2 sequence (whole entry): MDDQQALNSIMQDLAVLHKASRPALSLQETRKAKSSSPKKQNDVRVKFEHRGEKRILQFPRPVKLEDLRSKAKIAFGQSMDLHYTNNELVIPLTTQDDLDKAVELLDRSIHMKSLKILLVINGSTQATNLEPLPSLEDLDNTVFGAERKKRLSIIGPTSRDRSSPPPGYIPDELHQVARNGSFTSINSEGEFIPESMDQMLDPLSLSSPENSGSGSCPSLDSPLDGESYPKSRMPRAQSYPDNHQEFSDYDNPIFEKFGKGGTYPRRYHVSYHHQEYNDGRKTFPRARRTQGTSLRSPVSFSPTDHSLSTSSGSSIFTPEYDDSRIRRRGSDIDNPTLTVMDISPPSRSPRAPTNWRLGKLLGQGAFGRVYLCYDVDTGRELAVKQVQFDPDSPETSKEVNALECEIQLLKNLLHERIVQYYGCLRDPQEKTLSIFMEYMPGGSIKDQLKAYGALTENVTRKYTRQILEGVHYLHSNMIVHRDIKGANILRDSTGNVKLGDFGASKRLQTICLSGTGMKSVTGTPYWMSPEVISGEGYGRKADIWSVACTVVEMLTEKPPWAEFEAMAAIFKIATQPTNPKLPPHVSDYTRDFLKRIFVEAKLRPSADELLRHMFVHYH
In words: Inhibition of human recombinant MAP3K2 at 15 nM in presence of ATP by radiometric assay relative to control.

Tyrosine-protein kinase Fyn (Homo sapiens), sequence (P06241 2-537 limits assumed): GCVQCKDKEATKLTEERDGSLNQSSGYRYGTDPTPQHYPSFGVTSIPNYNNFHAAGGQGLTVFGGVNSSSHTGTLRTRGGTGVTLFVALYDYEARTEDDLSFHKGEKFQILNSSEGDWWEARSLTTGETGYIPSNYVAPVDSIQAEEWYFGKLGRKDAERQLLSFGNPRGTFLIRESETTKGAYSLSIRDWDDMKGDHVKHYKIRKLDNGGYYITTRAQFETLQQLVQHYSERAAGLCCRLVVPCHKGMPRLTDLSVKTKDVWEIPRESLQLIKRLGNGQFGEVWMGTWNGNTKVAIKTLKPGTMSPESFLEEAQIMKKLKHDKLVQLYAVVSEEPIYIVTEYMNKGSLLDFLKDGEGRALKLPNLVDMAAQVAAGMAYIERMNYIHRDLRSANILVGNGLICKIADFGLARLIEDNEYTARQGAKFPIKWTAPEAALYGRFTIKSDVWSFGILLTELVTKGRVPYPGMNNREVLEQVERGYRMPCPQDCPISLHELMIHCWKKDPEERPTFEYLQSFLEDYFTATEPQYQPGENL
PAS domain-containing serine/threonine-protein kinase (Homo sapiens), sequence (Q96RG2 whole entry, the tested form may be a part): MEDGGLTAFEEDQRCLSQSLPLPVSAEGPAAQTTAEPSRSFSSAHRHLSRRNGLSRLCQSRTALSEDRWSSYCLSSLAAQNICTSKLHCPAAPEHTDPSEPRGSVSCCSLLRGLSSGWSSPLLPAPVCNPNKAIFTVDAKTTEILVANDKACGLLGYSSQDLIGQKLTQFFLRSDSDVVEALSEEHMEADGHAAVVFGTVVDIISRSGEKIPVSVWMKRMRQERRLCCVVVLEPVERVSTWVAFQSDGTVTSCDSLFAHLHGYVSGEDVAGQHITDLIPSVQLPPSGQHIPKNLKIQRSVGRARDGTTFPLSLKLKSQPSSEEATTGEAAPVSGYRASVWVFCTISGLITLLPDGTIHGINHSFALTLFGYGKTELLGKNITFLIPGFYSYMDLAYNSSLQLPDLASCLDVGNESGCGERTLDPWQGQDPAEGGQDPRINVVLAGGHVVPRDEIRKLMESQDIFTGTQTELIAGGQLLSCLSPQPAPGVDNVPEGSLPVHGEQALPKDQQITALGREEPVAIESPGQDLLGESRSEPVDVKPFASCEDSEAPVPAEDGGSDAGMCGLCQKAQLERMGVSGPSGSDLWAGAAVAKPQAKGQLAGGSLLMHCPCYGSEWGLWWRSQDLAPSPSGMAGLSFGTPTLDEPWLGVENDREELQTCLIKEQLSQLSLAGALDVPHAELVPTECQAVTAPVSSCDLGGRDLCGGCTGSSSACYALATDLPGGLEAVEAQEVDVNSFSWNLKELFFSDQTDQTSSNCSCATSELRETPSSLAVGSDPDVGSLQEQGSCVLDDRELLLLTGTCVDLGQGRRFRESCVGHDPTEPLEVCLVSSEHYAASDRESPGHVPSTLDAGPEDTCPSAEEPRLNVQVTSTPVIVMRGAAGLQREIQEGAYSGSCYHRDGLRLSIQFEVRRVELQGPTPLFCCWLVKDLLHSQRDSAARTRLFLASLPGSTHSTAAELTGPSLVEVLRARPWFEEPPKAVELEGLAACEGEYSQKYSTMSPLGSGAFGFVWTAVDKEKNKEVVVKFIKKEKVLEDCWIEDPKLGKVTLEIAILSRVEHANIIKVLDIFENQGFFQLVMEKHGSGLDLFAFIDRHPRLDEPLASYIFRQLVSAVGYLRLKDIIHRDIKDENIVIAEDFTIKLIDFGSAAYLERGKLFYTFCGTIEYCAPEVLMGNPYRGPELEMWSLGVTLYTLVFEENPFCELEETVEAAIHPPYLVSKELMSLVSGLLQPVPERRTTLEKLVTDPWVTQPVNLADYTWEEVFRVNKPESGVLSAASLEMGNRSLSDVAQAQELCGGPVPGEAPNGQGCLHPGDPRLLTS
Tyrosine-protein kinase Fer (Homo sapiens), sequence (P16591 whole entry, looked up): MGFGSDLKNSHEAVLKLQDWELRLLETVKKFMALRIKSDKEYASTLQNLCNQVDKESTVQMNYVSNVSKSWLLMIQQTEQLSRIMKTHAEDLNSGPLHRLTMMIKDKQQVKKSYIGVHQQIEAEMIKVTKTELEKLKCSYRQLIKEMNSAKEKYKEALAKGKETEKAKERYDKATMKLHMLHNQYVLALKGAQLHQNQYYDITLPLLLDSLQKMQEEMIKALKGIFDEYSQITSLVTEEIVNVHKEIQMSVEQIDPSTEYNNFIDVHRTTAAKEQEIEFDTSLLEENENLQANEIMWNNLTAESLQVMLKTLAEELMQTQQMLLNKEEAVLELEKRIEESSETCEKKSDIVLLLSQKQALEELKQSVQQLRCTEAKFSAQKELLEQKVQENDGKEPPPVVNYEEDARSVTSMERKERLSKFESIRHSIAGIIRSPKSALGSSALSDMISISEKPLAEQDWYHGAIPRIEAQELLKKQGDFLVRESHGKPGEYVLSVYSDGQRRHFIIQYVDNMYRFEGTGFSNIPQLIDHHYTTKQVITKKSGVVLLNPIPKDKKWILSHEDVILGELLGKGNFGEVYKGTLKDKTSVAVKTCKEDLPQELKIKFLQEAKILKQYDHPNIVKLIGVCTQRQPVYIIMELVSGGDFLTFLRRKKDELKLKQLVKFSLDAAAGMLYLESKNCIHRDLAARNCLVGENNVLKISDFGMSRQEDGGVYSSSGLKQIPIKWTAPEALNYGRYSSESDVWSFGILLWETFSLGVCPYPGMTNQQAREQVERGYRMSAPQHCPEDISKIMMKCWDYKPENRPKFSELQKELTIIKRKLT
Ribosomal protein S6 kinase alpha-5 (Homo sapiens), sequence (O75582 whole entry, looked up): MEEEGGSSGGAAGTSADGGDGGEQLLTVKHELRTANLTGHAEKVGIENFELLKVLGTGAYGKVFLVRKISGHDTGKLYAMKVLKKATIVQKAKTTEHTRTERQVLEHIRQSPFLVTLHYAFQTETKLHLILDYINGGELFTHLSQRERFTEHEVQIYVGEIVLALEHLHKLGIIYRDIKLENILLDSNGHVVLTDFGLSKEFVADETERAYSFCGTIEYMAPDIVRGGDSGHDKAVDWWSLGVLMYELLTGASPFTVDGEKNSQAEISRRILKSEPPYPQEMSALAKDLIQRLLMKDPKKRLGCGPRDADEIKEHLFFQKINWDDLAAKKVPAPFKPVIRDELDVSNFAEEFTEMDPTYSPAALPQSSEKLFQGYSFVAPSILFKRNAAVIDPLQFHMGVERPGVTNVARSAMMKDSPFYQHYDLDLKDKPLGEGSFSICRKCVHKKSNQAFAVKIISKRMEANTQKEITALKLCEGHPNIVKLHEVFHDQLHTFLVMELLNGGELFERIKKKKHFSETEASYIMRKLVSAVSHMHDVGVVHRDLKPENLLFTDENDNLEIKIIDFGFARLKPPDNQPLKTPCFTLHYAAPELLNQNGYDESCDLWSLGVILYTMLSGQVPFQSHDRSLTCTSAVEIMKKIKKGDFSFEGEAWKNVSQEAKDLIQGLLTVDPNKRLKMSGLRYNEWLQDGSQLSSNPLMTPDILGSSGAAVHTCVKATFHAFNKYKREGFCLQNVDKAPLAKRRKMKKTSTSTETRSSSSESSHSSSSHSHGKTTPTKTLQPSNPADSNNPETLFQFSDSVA
Fibroblast growth factor receptor 2 (Homo sapiens), sequence (P21802 22-821 limits assumed): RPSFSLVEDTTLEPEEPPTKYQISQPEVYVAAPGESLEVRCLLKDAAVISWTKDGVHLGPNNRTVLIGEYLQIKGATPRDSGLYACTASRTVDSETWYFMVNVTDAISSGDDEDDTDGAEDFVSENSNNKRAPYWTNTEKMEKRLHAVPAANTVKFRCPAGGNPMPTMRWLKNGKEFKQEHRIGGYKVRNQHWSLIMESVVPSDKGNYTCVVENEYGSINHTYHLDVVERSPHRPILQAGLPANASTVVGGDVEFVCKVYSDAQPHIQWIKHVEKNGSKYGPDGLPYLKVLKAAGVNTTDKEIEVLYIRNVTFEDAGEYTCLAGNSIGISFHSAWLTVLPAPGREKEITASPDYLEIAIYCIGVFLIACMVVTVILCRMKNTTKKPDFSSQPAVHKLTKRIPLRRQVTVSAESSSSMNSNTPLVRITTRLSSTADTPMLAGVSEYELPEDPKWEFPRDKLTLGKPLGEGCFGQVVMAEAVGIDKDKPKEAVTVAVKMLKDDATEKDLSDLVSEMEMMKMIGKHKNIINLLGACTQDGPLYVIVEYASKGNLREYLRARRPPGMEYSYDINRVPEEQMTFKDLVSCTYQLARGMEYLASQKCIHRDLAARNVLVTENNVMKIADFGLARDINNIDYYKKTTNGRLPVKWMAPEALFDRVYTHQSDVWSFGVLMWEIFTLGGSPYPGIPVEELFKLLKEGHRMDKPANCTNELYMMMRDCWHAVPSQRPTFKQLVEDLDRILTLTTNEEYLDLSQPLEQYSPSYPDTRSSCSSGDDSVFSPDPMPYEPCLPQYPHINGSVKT
MAP/microtubule affinity-regulating kinase 3 (Homo sapiens), sequence (P27448 whole entry, looked up): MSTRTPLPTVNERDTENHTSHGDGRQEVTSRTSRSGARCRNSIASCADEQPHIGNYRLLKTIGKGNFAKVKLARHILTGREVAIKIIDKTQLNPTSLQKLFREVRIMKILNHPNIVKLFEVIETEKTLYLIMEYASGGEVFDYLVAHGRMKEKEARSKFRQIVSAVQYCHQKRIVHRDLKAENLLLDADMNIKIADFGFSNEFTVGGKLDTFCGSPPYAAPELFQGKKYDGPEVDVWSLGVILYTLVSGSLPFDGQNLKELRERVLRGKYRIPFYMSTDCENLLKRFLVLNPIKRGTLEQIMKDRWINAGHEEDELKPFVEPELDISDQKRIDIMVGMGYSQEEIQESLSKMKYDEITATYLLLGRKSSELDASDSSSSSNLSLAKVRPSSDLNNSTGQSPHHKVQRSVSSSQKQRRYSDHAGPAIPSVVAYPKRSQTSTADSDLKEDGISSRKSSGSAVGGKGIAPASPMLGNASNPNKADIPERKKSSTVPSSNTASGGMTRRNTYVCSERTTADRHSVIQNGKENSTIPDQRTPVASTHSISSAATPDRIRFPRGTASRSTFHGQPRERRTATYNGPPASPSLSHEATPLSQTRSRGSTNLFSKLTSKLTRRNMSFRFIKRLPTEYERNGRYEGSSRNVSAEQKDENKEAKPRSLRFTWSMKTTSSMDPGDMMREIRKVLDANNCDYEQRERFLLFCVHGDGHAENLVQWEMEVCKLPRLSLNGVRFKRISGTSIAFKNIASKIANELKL

`O=C(N[C@@H](C1CC1)C(F)(F)F)c1cc(-c2cnn3cc(-c4ccc(F)cc4)cnc23)cs1`: the inhibition result in the assay with U2OS was “Dose-Dependent Effect”; in [2], 3%; in [3], 0%; in assay [5], 0%. Besides, the fold change (FC) in [1] and in assay [4] was 0 each time.
Turning to `CNC(=O)c1ccccc1Oc1nc(Nc2cc(OC)c(OC)c(OC)c2)ncc1Br`, the fold change (FC) stood at 0.14 in [6], 0.12 in assay [7], 0.61 in [8] and 0 in assay [9].
For `CC(C)[C@H](NC(=O)c1cc(-c2cnn3cc(-c4ccc(OCCN5CCCCC5)cc4)cnc23)cs1)C(F)(F)F`, the inhibition in assay [10] is 23%; in assay [12], 56%; in assay [13], 3%. Besides, the fold change (FC) in assay [11] is 0.89.

Usually inhibition stands for the drop in the measured response relative to a control, in per cent.
